Data reported in ChEMBL document CHEMBL1138326, “Structure-based design, synthesis, and biological evaluation of indomethacin derivatives as cyclooxygenase-2 inhibiting nitric oxide donors” (J Med Chem, 2007).
pIC50: −log10 of the molar value.

Assays:
[1] = target: T1, Prostaglandin G/H synthase 1 (Homo sapiens, UniProt P23219); assay: Inhibition of COX1 in human whole blood assessed as effect on A23187-induced thromboxane B2 production; format: tissue-based
[2] = target: T2, Prostaglandin G/H synthase 2 (Homo sapiens) (UniProt P35354); assay: Inhibition of COX2 in human whole blood assessed as effect on LPS-induced thromboxane B2 production at 30 uM relative to control; values are per cent of control
T2 sequence (whole entry): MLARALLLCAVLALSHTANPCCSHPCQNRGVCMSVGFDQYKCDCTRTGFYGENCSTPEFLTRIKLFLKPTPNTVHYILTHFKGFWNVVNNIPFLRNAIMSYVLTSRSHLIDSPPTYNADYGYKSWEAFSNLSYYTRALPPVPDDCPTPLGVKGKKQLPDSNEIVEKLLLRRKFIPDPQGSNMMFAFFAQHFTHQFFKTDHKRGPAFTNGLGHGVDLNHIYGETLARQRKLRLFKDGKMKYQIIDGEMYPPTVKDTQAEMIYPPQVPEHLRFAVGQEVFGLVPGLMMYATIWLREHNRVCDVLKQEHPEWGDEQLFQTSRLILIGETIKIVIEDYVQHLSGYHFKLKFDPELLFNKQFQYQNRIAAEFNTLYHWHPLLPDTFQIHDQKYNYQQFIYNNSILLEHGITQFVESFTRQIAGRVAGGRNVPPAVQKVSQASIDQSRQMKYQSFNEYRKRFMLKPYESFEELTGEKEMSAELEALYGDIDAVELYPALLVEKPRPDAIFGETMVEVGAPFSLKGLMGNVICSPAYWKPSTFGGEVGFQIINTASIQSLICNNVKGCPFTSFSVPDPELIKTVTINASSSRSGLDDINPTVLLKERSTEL

[3] = target: T1, Prostaglandin G/H synthase 1; assay: Inhibition of COX1 in human whole blood assessed as effect on A23187-induced thromboxane B2 production at 3 uM relative to control; values are per cent of control
[4] = target: T1, Prostaglandin G/H synthase 1; assay: Inhibition of COX1 in human whole blood assessed as effect on A23187-induced thromboxane B2 production at 1 uM relative to control; values are per cent of control
[5] = target: T1, Prostaglandin G/H synthase 1; assay: Inhibition of COX1 in human whole blood assessed as effect on A23187-induced thromboxane B2 production at 30 uM relative to control; values are per cent of control
[6] = target: T1, Prostaglandin G/H synthase 1; assay: Inhibition of COX1 in human whole blood assessed as effect on A23187-induced thromboxane B2 production at 10 uM relative to control; values are per cent of control
[7] = target: T1, Prostaglandin G/H synthase 1; assay: Inhibition of COX1 in human whole blood assessed as effect on A23187-induced thromboxane B2 production at 100 uM relative to control; values are per cent of control
Homo sapiens = species: Homo sapiens; assay: Selectivity for human COX2 over human COX1
[8] = target: T1, Prostaglandin G/H synthase 1; assay: Inhibition of COX1 in human whole blood assessed as effect on A23187-induced thromboxane B2 production at 0.3 uM relative to control; values are per cent of control
Rattus norvegicus [9] = assay: Antiinflammatory activity against intrapouch dosed Sprague-Dawley rat carrageenan air-pouch model assessed as reduction of prostaglandin E2 at 45 umol/kg; format: functional; parameters: scale not given: the % may be the effect or the level left
Method in brief: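 Air pouch made with 20 mL sterile air sc on day -6 and 10 mL more on day -3; rats fasted 18 h. Compound in 0.5% methocel injected into the pouch 1 h before carrageenan (1 mL of 1.0% in saline). After 4 h, exudate recovered with PBS/heparin and assayed for PGE2 by enzyme immunoassay.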

Rattus norvegicus [10] = assay: Antiinflammatory activity against Sprague-Dawley rat carrageenan air-pouch model assessed as reduction of prostaglandin E2 at 45 umol/kg, po; format: functional; parameters: scale not given: the % may be the effect or the level left
Method in brief: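 Air pouches raised by sc injection of 20 mL sterile air (day -6) plus 10 mL on day -3; rats fasted 18 h. Compound suspended in 0.5% methocel given orally 1 h before intrapouch carrageenan (1 mL of 1.0% in saline). Exudate collected 4 h later after PBS/heparin lavage; PGE2 by enzyme immunoassay. Means ± SEM, n = 6–22; ANOVA with Dunnett's test vs vehicle.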

T1 sequence (P23219 whole entry): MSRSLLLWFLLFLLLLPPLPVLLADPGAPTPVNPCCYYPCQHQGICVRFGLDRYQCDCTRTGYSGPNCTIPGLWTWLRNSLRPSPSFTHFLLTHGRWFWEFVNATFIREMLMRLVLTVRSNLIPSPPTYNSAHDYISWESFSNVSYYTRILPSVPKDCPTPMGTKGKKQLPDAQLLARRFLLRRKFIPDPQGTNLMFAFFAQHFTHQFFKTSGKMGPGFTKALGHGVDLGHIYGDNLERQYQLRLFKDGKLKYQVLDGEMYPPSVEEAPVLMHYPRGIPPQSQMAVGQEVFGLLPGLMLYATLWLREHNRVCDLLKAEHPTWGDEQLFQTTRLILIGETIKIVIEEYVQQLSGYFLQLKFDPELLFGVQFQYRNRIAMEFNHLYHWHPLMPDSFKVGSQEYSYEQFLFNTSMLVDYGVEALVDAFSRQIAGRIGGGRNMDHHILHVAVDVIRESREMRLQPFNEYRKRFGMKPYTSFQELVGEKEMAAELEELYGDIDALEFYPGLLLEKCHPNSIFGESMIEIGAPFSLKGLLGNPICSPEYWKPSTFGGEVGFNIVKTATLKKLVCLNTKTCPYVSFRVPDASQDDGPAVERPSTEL

SMILES	pIC50 [1]	residual activity [3] [%]	residual activity [4] [%]	residual activity [6] [%]	residual activity [7] [%]	also measured
Cc1c(CC(=O)NCCCO)c2cc(O)ccc2n1C(=O)c1ccc(Cl)cc1	5.27	58	83	40	8	residual activity [2]: 4%; residual activity [5]: 7%
COc1ccc2c(c1)c(CCN)c(C)n2C(=O)c1ccc(Cl)cc1	< 5.00		100	100	1	residual activity [2]: 78%
COc1ccc2c(c1)c(CC(=O)NCCCO[N+](=O)[O-])c(C)n2CC1CCCCC1					100	
CCOC(=O)Cc1c(C)n(CC2CCCCC2)c2ccc(OC)cc12					85	
COc1ccc2c(c1)c(CCO[N+](=O)[O-])c(C)n2CC1CCCCC1					93	
COc1ccc2c(c1)c(CC(=O)NCCCO[N+](=O)[O-])c(C)n2Cc1ccc(S(C)(=O)=O)cc1					53	
COc1ccc2c(c1)c(CCO)c(C)n2CC1CCCCC1					95	
Cc1c(CC(=O)O)c2cc(O)ccc2n1C(=O)c1ccc(Cl)cc1		80	100	55	18	residual activity [2]: 0%
COc1ccc2c(c1)c(CC(=O)O)c(C)n2CC1CCCCC1					85	
COc1ccc2c(c1Cl)c(CC(=O)OCc1ccccc1)c(C)n2C(=O)c1ccc(Cl)cc1	< 4.00				65	
COc1ccc2c(c1)c(CC(=O)NC(CO[N+](=O)[O-])(CO[N+](=O)[O-])CO[N+](=O)[O-])c(C)n2C(=O)c1ccc(Cl)cc1	5.92	16	50	11	1	
COc1ccc2c(c1)c(CC(=O)O)c(C)n2C(=O)c1ccc(Cl)cc1 [INDOMETHACIN]						Activity (Rattus norvegicus [9]): 97%
COc1ccc2c(c1)c(CC(=O)O)c(C)n2Cc1ccc(S(C)(=O)=O)cc1					87	
COc1cc2c(CC(=O)OCc3ccccc3)c(C)n(C(=O)c3ccc(Cl)cc3)c2cc1Cl	< 4.00				58	
COc1ccc2c(c1)c(CCNS(=O)(=O)c1ccc(CO[N+](=O)[O-])cc1)c(C)n2C(=O)c1ccc(Cl)cc1	5.72		68	23	12	
COc1ccc2c(c1)c(CCNS(=O)(=O)CCCO)c(C)n2C(=O)c1ccc(Cl)cc1	5.43	51	73	33	6	Ratio IC50 (Homo sapiens): 3.5; Activity (Rattus norvegicus [9]): 98%; Activity (Rattus norvegicus [10]): 96%; residual activity [2]: 0%; residual activity [5]: 23%; residual activity [8]: 82%
COc1cc2c(CC(=O)O)c(C)n(C(=O)c3ccc(Cl)cc3)c2cc1Cl	5.80	41	61	24	13	Ratio IC50 (Homo sapiens): 0.4; residual activity [2]: 0%; residual activity [5]: 2%

Continued, in another order:

pIC50 [1]	residual activity [3] [%]	residual activity [4] [%]	residual activity [6] [%]	residual activity [7] [%]	SMILES	also measured
> 6.52				1	COc1ccc2c(c1)c(CC(=O)NOCCCO)c(C)n2C(=O)c1ccc(Cl)cc1	Ratio IC50 (Homo sapiens): < 0.4; residual activity [8]: 28%
				44	COc1ccc2c(c1)c(CCOC(=O)NS(=O)(=O)OCCCO[N+](=O)[O-])c(C)n2C(=O)c1ccc(Cl)cc1	
5.55		84	29	2	COc1ccc2c(c1)c(CC(=O)NO)c(C)n2C(=O)c1ccc(Cl)cc1 [OXAMETACIN]	
> 6.52				0	COc1ccc2c(c1)c(CC(=O)NOCc1ccccc1)c(C)n2C(=O)c1ccc(Cl)cc1	
> 6.00		39	14	6	COc1ccc2c(c1)c(CC(=O)N(OC(C)=O)C(C)=O)c(C)n2C(=O)c1ccc(Cl)cc1	
5.33	74		27	1	Cc1c(CC(=O)NCCCO[N+](=O)[O-])c2cc(O)ccc2n1C(=O)c1ccc(Cl)cc1	residual activity [2]: 2%; residual activity [5]: 1%
5.64	18	76	16	0	COc1ccc2c(c1)c(CCO)c(C)n2C(=O)c1ccc(Cl)cc1	
4.96	68	100	57	16	COc1ccc2c(c1)c(CCNS(=O)(=O)CCCO[N+](=O)[O-])c(C)n2C(=O)c1ccc(Cl)cc1	Activity (Rattus norvegicus [9]): 59%; Activity (Rattus norvegicus [10]): 44%; residual activity [2]: 7%; residual activity [5]: 20%
				76	COc1ccc2c(c1)c(CCP(=O)(O)O)c(C)n2C(=O)c1ccc(Cl)cc1	
5.52		93	29	2	COc1ccc2c(c1)c(CCNC(=O)NCCCO[N+](=O)[O-])c(C)n2C(=O)c1ccc(Cl)cc1	Ratio IC50 (Homo sapiens): 0.3
		83	74	62	COc1ccc2c(c1)c(CCOC(=O)NCCCO[N+](=O)[O-])c(C)n2C(=O)c1ccc(Cl)cc1	
5.44		68	34	7	COc1ccc2c(c1)c(CC(=O)NOC(C)=O)c(C)n2C(=O)c1ccc(Cl)cc1	
		100	100	61	COc1ccc2c(c1)c(CCOC(=O)NS(=O)(=O)NCCCO[N+](=O)[O-])c(C)n2C(=O)c1ccc(Cl)cc1	
> 6.00					COc1ccc2c(c1)c(CCNC(=O)c1ccc(CO[N+](=O)[O-])cc1)c(C)n2C(=O)c1ccc(Cl)cc1	
5.62	46	64	23	1	COc1ccc2c(c1)c(CC(=O)NCCCCO)c(C)n2C(=O)c1ccc(Cl)cc1	Ratio IC50 (Homo sapiens): 2
		69	73	15	COc1ccc2c(c1)c(CCO[N+](=O)[O-])c(C)n2C(=O)c1ccc(Cl)cc1	
> 6.00	20		3	1	COc1ccc2c(c1)c(CC(=O)NOCCO)c(C)n2C(=O)c1ccc(Cl)cc1	
< 4.00		100	92	65	Cc1c(CC(=O)NCCCO[N+](=O)[O-])c2cc(OS(N)(=O)=O)ccc2n1C(=O)c1ccc(Cl)cc1	Ratio IC50 (Homo sapiens): > 4; residual activity [2]: 46%
5.59	45	78	25	3	COc1ccc2c(c1)c(CC(=O)NCC(C)(C)CO[N+](=O)[O-])c(C)n2C(=O)c1ccc(Cl)cc1	residual activity [5]: 3%
